# “And” between values parts separate entries of the source, which are not always exact repeats. Equal entries are not always repeated. The source made the active and inactive calls. No cut-off for these calls is given here.
# Tests used:
# Plasmodium falciparum [1] = assay: Antiplasmodial activity against asexual Plasmodium falciparum 3D7 infected in human […] cells assessed as reduction in parasite growth measured for 72 hrs by LDH assay; format: functional, organism-based; details: 3D7, 72 h
# HepG2 = assay: Cytotoxicity against human HepG2 cells assessed as inhibition of cell growth incubated for 48 hrs by celltiterglo assay; format: toxicity, cell-based; details: hepg2, 48 h
# [2] = Aqueous solubility in PBS buffer at pH 7.4; format: physicochemical
# [3] = Metabolic stability in human liver microsome assessed as intrinsic clearance; format: ADME; details: microsomes
# [4] = Metabolic stability in rat hepatocyte […] assessed as intrinsic clearance measured per 10^6 cells; format: ADME, cell-based; details: hepatocytes
# [5] = Lipophilicity, logD of compound at pH 7.4 by shake-flask method; format: physicochemical; details: buffer
# [6] = target: T1, P-type sodium-transporting ATPase4 (Plasmodium falciparum (isolate 3D7), UniProt A0A143ZZK9); assay: Inhibition of Plasmodium falciparum 3D7 ATP4
# T1 sequence (A0A143ZZK9 whole entry): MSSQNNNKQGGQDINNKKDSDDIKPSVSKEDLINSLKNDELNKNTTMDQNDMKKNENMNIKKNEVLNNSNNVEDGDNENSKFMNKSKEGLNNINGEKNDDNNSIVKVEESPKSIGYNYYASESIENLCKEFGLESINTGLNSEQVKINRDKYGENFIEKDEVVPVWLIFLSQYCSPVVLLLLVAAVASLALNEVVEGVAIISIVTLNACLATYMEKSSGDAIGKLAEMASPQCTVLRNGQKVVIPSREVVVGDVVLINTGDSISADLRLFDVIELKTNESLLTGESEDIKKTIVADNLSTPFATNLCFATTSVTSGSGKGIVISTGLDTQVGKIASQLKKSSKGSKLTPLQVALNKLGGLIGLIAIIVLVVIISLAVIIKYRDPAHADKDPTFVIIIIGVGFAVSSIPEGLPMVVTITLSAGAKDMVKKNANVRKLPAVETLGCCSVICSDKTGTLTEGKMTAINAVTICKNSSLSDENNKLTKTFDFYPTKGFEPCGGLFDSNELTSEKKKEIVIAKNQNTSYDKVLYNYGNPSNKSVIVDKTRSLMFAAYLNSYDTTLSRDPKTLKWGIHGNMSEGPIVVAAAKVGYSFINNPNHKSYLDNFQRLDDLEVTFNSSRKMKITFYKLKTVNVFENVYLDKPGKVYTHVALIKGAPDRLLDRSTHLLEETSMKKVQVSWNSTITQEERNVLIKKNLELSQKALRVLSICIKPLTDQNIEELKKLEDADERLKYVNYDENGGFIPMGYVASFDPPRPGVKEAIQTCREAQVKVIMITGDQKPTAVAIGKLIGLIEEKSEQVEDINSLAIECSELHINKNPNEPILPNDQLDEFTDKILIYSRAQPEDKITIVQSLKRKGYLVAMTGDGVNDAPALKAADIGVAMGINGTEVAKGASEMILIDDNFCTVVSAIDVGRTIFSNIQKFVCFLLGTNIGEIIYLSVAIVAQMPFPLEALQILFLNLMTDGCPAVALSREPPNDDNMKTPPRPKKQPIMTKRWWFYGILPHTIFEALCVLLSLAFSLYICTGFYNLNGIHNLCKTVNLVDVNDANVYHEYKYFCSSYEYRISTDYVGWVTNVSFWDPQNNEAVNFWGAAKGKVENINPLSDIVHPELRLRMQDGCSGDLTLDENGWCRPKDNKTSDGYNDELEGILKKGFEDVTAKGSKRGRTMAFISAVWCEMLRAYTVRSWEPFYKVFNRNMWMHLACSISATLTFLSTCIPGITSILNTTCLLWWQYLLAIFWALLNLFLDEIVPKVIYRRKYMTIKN
# [7] = Inhibition of Plasmodium falciparum Dd2 ATP4 G358S mutant assessed as reduction in Na+-ATPase activity incubated for 10 mins in presence of ATP
# Method in brief: (§1)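 Membranes were prepared from Dd2-Polδ parasites (wild-type PfATP4) or Dd2-Polδ-PfATP4G358S parasites. ATPase activity was read as Pi production, with 1 mM Na2ATP, at high [Na+] (152 mM) and low [Na+] (2 mM). PfATP4-associated activity is the high-Na+ minus low-Na+ Pi, expressed as % of the high-Na+ control, over a concentration range. Data are means ± SEM of 2–5 independent membrane preparations.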
# [8] = Inhibition of Plasmodium falciparum Dd2 ATP4 assessed as reduction in Na+-ATPase activity incubated for 10 mins in presence of ATP; method in brief: as §1
# [9] = target: T2, P-type sodium-transporting ATPase4 (Plasmodium falciparum (isolate 3D7)) (UniProt A0A143ZZK9); assay: Inhibition of Plasmodium falciparum 3D7 ATP4 assessed as reduction in Na+-ATPase activity at 2 uM incubated for 10 mins under high [Na+] condition in absence of KAE609
# T2 sequence (whole entry): T1 sequence (A0A143ZZK9 whole entry)
# Plasmodium falciparum [10] = assay: Antiplasmodial activity against Plasmodium falciparum 3D7 infected in human […] cells incubated for 72 hrs; format: functional, organism-based; details: 3D7, 72 h
# Plasmodium falciparum [11] = assay: Antiplasmodial activity against W454-resistant population 1 Plasmodium falciparum 3D7 harboring Plasmodium falciparum ATP4 L928F mutant by LDH assay; format: functional, organism-based
# Plasmodium falciparum [12] = assay: Antiplasmodial activity against W454-resistant population 2 Plasmodium falciparum 3D7 harboring Plasmodium falciparum ATP4 L928F mutant by LDH assay; format: functional, organism-based
# Plasmodium falciparum [13] = assay: Antiplasmodial activity against W454-resistant population 3 Plasmodium falciparum 3D7 harboring Plasmodium falciparum ATP4 L928F mutant by LDH assay; format: functional, organism-based
# Plasmodium falciparum [14] = assay: Antiplasmodial activity against multidrug-resistant Plasmodium falciparum Dd2 harboring plasmodium falciparum ATP4 I398F/P990R/D1247Y mutant by SYBR green staining based analysis; format: functional, organism-based
# Plasmodium falciparum [15] = assay: Antiplasmodial activity against multidrug-resistant Plasmodium falciparum Dd2 harboring plasmodium falciparum ATP4 G358S mutant by SYBR green staining based analysis; format: functional, organism-based
# Plasmodium falciparum [16] = assay: Antiplasmodial activity against Plasmodium falciparum 3D7 infected in RBC assessed as reduction in extracellular parasite growth at 0.7 µM measured for 8 hrs by Giemsa-staining based microscopic analysis; parameters: scale not given: the % may be the effect or the level left
# Plasmodium berghei [17] = assay: Antimalarial activity against Plasmodium berghei ANKA infected in female BALB/c mouse assessed as parasitemia at 30 mg/kg, po measured for 2 to 72 hrs post infection by Giemsa staining based light microscopy; format: functional; details: time 2-72 hrs
# Plasmodium berghei [18] = assay: Antimalarial activity against Plasmodium berghei ANKA infected in female BALB/c mouse assessed as reduction in parasitemia at 30 mg/kg, po measured for 2 to 72 hrs post infection by Giemsa staining based light microscopy; format: functional; parameters: scale not given: the % may be the effect or the level left; details: time 2-72 hrs
smiles,measurement,setting,value
Cn1cc(-c2ccc3c(C#N)cn(CC(=O)Nc4ccccc4Cl)c3c2)cn1,EC50,Plasmodium falciparum [1],240 nM
same,CC50,HepG2,> 40000 nM
same,solubility kinetic,[2],4.9 µM
same,intrinsic clearance (CLint),[3],62 µL/min/mg
same,intrinsic clearance (CLint),[4],59 uL/min/10^6 cells
same,logD,[5],3
same,IC50,[6],150 nM
same,IC50,[7],1100 nM
same,IC50,[8],230 nM and 1100 nM
same,inhibition,[9],Active
N#Cc1cc(NC(=O)[C@H]2c3ccccc3C(=O)N(CC(F)(F)F)[C@@H]2c2cccnc2)ccc1F [SJ-733],EC50,Plasmodium falciparum [10],61 nM
same,EC50,Plasmodium falciparum [11],579 nM
same,EC50,Plasmodium falciparum [12],537 nM
same,EC50,Plasmodium falciparum [13],533 nM
same,EC50,Plasmodium falciparum [14],95 nM
same,EC50,Plasmodium falciparum [15],> 10000 nM
same,Activity,Plasmodium falciparum [16],~24%
C[C@@H]1CC[C@H]2[C@@H](C)C(=O)O[C@@H]3O[C@@]4(C)CC[C@@H]1[C@]32OO4 [ARTEMISININ],Activity,Plasmodium berghei [17],2.6%
same,Activity,Plasmodium berghei [18],92.4%

# Source: ChEMBL document CHEMBL6115053, “Optimization and Characterization of N-Acetamide Indoles as Antimalarials That Target PfATP4” (J Med Chem, 2025)
